# Laboratory results published in ChEMBL document CHEMBL1125368, “Thiophene systems. 14. Synthesis and antihypertensive activity of novel 7-(cyclic amido)-6-hydroxythieno[3,2-b]pyrans and related compounds as new potassium channel activators” (1992).
# Tests used:
# Format in all cases: functional
# Rattus norvegicus [1] = organism: Rattus norvegicus; experiment: The compound was tested for 30% reduction in mean arterial blood pressure(MAP)
# Method in brief: (§1)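 Conscious SHR with an arterial catheter exteriorized at the nape, held in Bollman restraint cages after a 60-min postsurgical recovery. Only rats with MAP >150 mmHg were used. Single oral gavage dose in distilled water (range 0.003-20 mg/kg), pressure monitored continuously for 4 h by transducer. Maximal % change from predrug MAP over 240 min, N ≥ six rats. ED30 from regression over the linear part of the dose-response, with 95% confidence limits.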
# Oryctolagus cuniculus [2] = organism: Oryctolagus cuniculus; experiment: The compound was tested for increase in [86Rb+] efflux in rabbit isolated mesenteric artery over basal rate at a concentration of 30 uM.
# Method in brief: (§2)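 Vessel rings from freshly killed rabbits, held on steel wires in physiological buffer at 37 °C gassed with 95% O2/5% CO2. Rings loaded with 86Rb (4-5 μCi/mL) for 3-4 h, then moved in pairs through 4 mL buffer tubes every 10 min. Basal efflux taken over 30-40 min, followed by test compound in about five vials, then compound-free washout for 10-20 min. Efflux aliquots and overnight-digested tissue counted by liquid scintillation.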
# Rattus norvegicus [3] = experiment: Maximal change in rat mean arterial blood pressure after 20 mg/kg p.o.; conditions: route oral; method in brief: as §1
# Oryctolagus cuniculus [4] = organism: Oryctolagus cuniculus; experiment: The compound was tested for increase in [86Rb+] efflux in rabbit isolated mesenteric artery over basal rate at a concentration of 10 uM; method in brief: as §2
# Oryctolagus cuniculus [5] = organism: Oryctolagus cuniculus; experiment: The compound was tested for increase in [86Rb+] efflux in rabbit isolated mesenteric artery over basal rate at a concentration of 100 uM; method in brief: as §2
# Rattus norvegicus [6] = experiment: The compound was tested for antihypertensive activity measured as maximal change in mean arterial blood pressure(MAP), after oral administration of 20 mg/kg of the compound.; method in brief: as §1
# Rattus norvegicus [7] = experiment: The compound was tested for antihypertensive activity measured as maximal change in mean arterial blood pressure(MAP), after oral administration of 1 mg/kg of the compound.; method in brief: as §1
# Oryctolagus cuniculus [8] = organism: Oryctolagus cuniculus; experiment: The compound was tested for increase in [86Rb+] efflux in rabbit isolated mesenteric artery over basal rate at a concentration of 10 uM.; method in brief: as §2
# Oryctolagus cuniculus [9] = organism: Oryctolagus cuniculus; experiment: The compound was tested for increase in [86Rb+] efflux in rabbit isolated mesenteric artery over basal rate at a concentration of 1 uM.; method in brief: as §2
# Oryctolagus cuniculus [10] = organism: Oryctolagus cuniculus; experiment: The compound was tested for increase in [86Rb+] efflux in rabbit isolated mesenteric artery over basal rate at a concentration of 30 uM; method in brief: as §2
# Oryctolagus cuniculus [11] = organism: Oryctolagus cuniculus; experiment: The compound was tested for increase in [86Rb+] efflux in rabbit isolated mesenteric artery over basal rate at a concentration of 100 uM.; method in brief: as §2
# Oryctolagus cuniculus [12] = organism: Oryctolagus cuniculus; experiment: The compound was tested for increase in [86Rb+] efflux in rabbit isolated mesenteric artery over basal rate at a concentration of 3 uM.; method in brief: as §2
# Oryctolagus cuniculus [13] = organism: Oryctolagus cuniculus; experiment: The compound was tested for increase in [86Rb+] efflux in rabbit isolated mesenteric artery over basal rate at a concentration of 3 uM; method in brief: as §2
# Oryctolagus cuniculus [14] = organism: Oryctolagus cuniculus; experiment: The compound was tested for increase in [86Rb+] efflux in rabbit isolated mesenteric artery over basal rate at a concentration of 100 uM( Values in parentheses indicates 95%confidence limits); method in brief: as §2
# [15] = Rattus norvegicus, Arterial blood, read-out: ED30
smiles,measurement,setting,value
CC1(C)Oc2ccsc2[C@@H](N2CCCC2=O)[C@@H]1O,ED30,Rattus norvegicus [1]; [15],5.03 mg/kg
same,Increase,Oryctolagus cuniculus [2],8%
same,Change,Rattus norvegicus [3],-55%
same,Increase,Oryctolagus cuniculus [4],0%
same,Increase,Oryctolagus cuniculus [5],25%
CC1(C)Oc2ccsc2[C@@H](N2CCCCC2=O)[C@@H]1O,Increase,Oryctolagus cuniculus [2],26%
same,Change,Rattus norvegicus [3],-53%
same,Increase,Oryctolagus cuniculus [4],7%
same,Increase,Oryctolagus cuniculus [5],40%
COC(=O)c1cc2c(s1)[C@@H](N1CCCCC1=O)[C@H](O)C(C)(C)O2,Increase,Oryctolagus cuniculus [2],51%
same,Change,Rattus norvegicus [3],-37%
same,Increase,Oryctolagus cuniculus [5],63%
CN(C)C(=O)c1cc2c(s1)[C@@H](N1CCCCC1=O)[C@H](O)C(C)(C)O2,Change,Rattus norvegicus [6],-63%
same,Change,Rattus norvegicus [7],-7%
same,Increase,Oryctolagus cuniculus [5],32%
CC1(C)Oc2ccsc2[C@@H](N2CCCCC2)[C@@H]1O,Change,Rattus norvegicus [3],-6%
same,Increase,Oryctolagus cuniculus [5],0%
CC1(C)Oc2cc([N+](=O)[O-])sc2[C@@H](N2CCNC2=O)[C@@H]1O,Change,Rattus norvegicus [6],-3%
CC1(C)Oc2cc([N+](=O)[O-])sc2[C@@H](N2CC(=O)NCC2=O)[C@@H]1O,Change,Rattus norvegicus [6],-4%
same,Increase,Oryctolagus cuniculus [5],0%
CC1(C)Oc2cc([N+](=O)[O-])sc2[C@@H](N2CCCC2=O)[C@@H]1O,ED30,Rattus norvegicus [1]; [15],0.19 mg/kg
same,Increase,Oryctolagus cuniculus [8],67%
same,Increase,Oryctolagus cuniculus [2],110%
same,Change,Rattus norvegicus [3],-60%
same,Increase,Oryctolagus cuniculus [9],48%
same,Increase,Oryctolagus cuniculus [5],114%
CC1(C)Oc2cc(C(N)=O)sc2[C@@H](N2CCCCC2=O)[C@@H]1O,ED30,Rattus norvegicus [1]; [15],0.2 mg/kg
same,Increase,Oryctolagus cuniculus [2],75%
same,Change,Rattus norvegicus [3],-68%
same,Increase,Oryctolagus cuniculus [4],73%
same,Increase,Oryctolagus cuniculus [5],92%
CC1(C)Oc2cc(Br)sc2[C@@H](N2CCCCC2=O)[C@@H]1O,Change,Rattus norvegicus [3],-64%
same,Increase,Oryctolagus cuniculus [10],42%
CC1(C)C=C(N2CCCCC2=O)c2sc([N+](=O)[O-])cc2O1,Change,Rattus norvegicus [3],-5%
COC(=O)c1cc2c(s1)[C@@H](N1CCCC1=O)[C@H](O)C(C)(C)O2,Change,Rattus norvegicus [3],-31%
CC1(C)Oc2cc(C(=O)OCc3ccccc3)sc2[C@@H](N2CCCC2=O)[C@@H]1O,Change,Rattus norvegicus [3],-14%
CNC(=O)c1cc2c(s1)[C@@H](N1CCCCC1=O)[C@H](O)C(C)(C)O2.O,Increase,Oryctolagus cuniculus [11],25%
same,Change,Rattus norvegicus [6],-29%
CC1(C)Oc2cc(C(=O)O)sc2[C@@H](N2CCCCC2=O)[C@@H]1O,Change,Rattus norvegicus [6],-9%
CC1(C)Oc2cc([N+](=O)[O-])sc2[C@@H](n2ccccc2=O)[C@@H]1O,Change,Rattus norvegicus [6],-57%
same,Increase,Oryctolagus cuniculus [10],0%
same,Change,Rattus norvegicus [7],-10%
CC1(C)Oc2cc([N+](=O)[O-])sc2[C@@H](N2CCCNC2=O)[C@@H]1O,Change,Rattus norvegicus [6],-7%
CC1(C)Oc2cc([N+](=O)[O-])sc2[C@@H](N2Cc3ccccc3C2=O)[C@@H]1O,ED30,Rattus norvegicus [1]; [15],0.22 mg/kg
same,Change,Rattus norvegicus [3],-61%
same,Change,Rattus norvegicus [7],-58%
CC1(C)Oc2cc(C#N)sc2[C@@H](N2CCCCC2=O)[C@@H]1O,Change,Rattus norvegicus [6],-66%
same,ED30,Rattus norvegicus [1]; [15],0.03 mg/kg
same,Increase,Oryctolagus cuniculus [2],11%
same,Increase,Oryctolagus cuniculus [5],0%
CC1(C)Oc2cc(C(=O)c3ccccc3)sc2[C@@H](N2CCCC2=O)[C@@H]1O,Increase,Oryctolagus cuniculus [2],33%
same,Change,Rattus norvegicus [3],-50%
same,Change,Rattus norvegicus [7],-4%
same,Increase,Oryctolagus cuniculus [4],0%
same,Increase,Oryctolagus cuniculus [5],58%
CC1(C)Oc2ccsc2[C@@H](N2CCCC2)[C@@H]1O,Change,Rattus norvegicus [3],-14%
same,Increase,Oryctolagus cuniculus [5],0%
CC(=O)c1cc2c(s1)[C@@H](N1CCCCC1=O)[C@H](O)C(C)(C)O2,ED30,Rattus norvegicus [1]; [15],0.09 mg/kg
same,Change,Rattus norvegicus [3],-67%
same,Increase,Oryctolagus cuniculus [10],38%
same,Increase,Oryctolagus cuniculus [4],13%
same,Increase,Oryctolagus cuniculus [5],26%
Cc1cc2c(s1)[C@@H](N1CCCC1=O)[C@H](O)C(C)(C)O2,Change,Rattus norvegicus [3],-28%
CC1(C)Oc2ccsc2[C@@H](N2CCCCCC2=O)[C@@H]1O,Change,Rattus norvegicus [6],-12%
same,Increase,Oryctolagus cuniculus [5],0%
CC1(C)Oc2cc(C#N)sc2[C@@H](N2CCCC2=O)[C@@H]1O,ED30,Rattus norvegicus [1]; [15],0.07 mg/kg
same,Change,Rattus norvegicus [3],-67%
CC1(C)Oc2cc(Br)sc2[C@@H](N2CCCC2=O)[C@@H]1O,Change,Rattus norvegicus [3],-43%
same,Increase,Oryctolagus cuniculus [10],64%
same,Change,Rattus norvegicus [7],-3%
same,Increase,Oryctolagus cuniculus [4],65%
same,Increase,Oryctolagus cuniculus [5],90%
CC1(C)C=C(N2CCCCC2)c2sc([N+](=O)[O-])cc2O1,Change,Rattus norvegicus [3],-17%
CC1(C)Oc2cc(C(=O)C(F)(F)F)sc2[C@@H](N2CCCC2=O)[C@@H]1O,Change,Rattus norvegicus [3],-68%
same,Change,Rattus norvegicus [7],-55%
CC1(C)Oc2cc([N+](=O)[O-])sc2[C@@H](N2CCCCCC2=O)[C@@H]1O,Change,Rattus norvegicus [6],-34%
same,Increase,Oryctolagus cuniculus [10],25%
CC1(C)C=C(n2ccccc2=O)c2sc([N+](=O)[O-])cc2O1,Change,Rattus norvegicus [3],-14%
CC(=O)c1cc2c(s1)[C@@H](N1CCCC1=O)[C@H](O)C(C)(C)O2,ED30,Rattus norvegicus [1]; [15],0.2 mg/kg
same,Change,Rattus norvegicus [3],-62%
same,Increase,Oryctolagus cuniculus [10],40%
same,Increase,Oryctolagus cuniculus [4],37%
same,Increase,Oryctolagus cuniculus [5],57%
CC1(C)Oc2cc([N+](=O)[O-])sc2[C@@H](N2CCCCC2=O)[C@@H]1O (relative stereo),Change,Rattus norvegicus [6],-24%
CC1(C)Oc2cc([N+](=O)[O-])sc2[C@@H](N2CCCCC2=O)[C@@H]1O (stereo in doubt; 32),ED30,Rattus norvegicus [1],0.015 mg/kg
same,Increase,Oryctolagus cuniculus [12],41%
same,Change,Rattus norvegicus [3],-65%
same,Increase,Oryctolagus cuniculus [10],60%
same,Increase,Oryctolagus cuniculus [4],56%
CC1(C)Oc2cc([N+](=O)[O-])sc2[C@@H](N2CCCCC2=O)[C@@H]1O (stereo in doubt; 40),ED30,Rattus norvegicus [1],1.9 mg/kg
same,Increase,Oryctolagus cuniculus [2],11%
same,Increase,Oryctolagus cuniculus [9],2%
same,Change,Rattus norvegicus [7]; 1 mg/kg,-19%
same,Increase,Oryctolagus cuniculus [4],19%
same,Increase,Oryctolagus cuniculus [5],19%
CC1(C)Oc2cc([N+](=O)[O-])sc2[C@@H](N2CCCCC2=O)[C@@H]1O (stereo in doubt; 41),Increase,Oryctolagus cuniculus [11],53%
same,ED30,Rattus norvegicus [1],0.013 mg/kg
same,Increase,Oryctolagus cuniculus [8],80%
same,Increase,Oryctolagus cuniculus [2],91%
same,Increase,Oryctolagus cuniculus [9],26%
same,Increase,Oryctolagus cuniculus [13],66%
same,Change,Rattus norvegicus [7]; 1 mg/kg,-63%
CC1(C)C=C(n2ccccc2=O)c2cc(C#N)ccc2O1 [BIMAKALIM],ED30,Rattus norvegicus [1]; [15],0.01 mg/kg
CC1(C)Oc2ccc(C#N)cc2[C@@H](N2CCCC2=O)[C@@H]1O [LEVCROMAKALIM],ED30,Rattus norvegicus [1]; [15],0.19 mg/kg
same,Increase,Oryctolagus cuniculus [10],73%
same,Increase,Oryctolagus cuniculus [13],41%
same,Increase,Oryctolagus cuniculus [4],46%
same,Increase,Oryctolagus cuniculus [14],104%
